PubChem BioAssay
Calls of active or inactive are those of the source.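 The calls were made as follows, unless noted: active = NADPH fluorescence slope more negative than the mean of all samples by about 3 SD, 99.7% confidence; inactive = the rest.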

Legend:
[1] = inhibitors of TNFa-induced NFkB p65 translocation, primary screen, imaging, HUVEC, MLSMR starter and 10KST1 sets (AID 438;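 active = inhibition above 20% together with a positive visual image hit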;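 also: compound added about 3h40 before a 20 min TNFalpha stimulation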;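 as to inhibition: signal is the nuclear over cytoplasmic p65 intensity ratio per well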); conditions: HUVEC TNFa-induced p65 nuclear translocation; cell count: measured here: nuclei count (cytotoxicity indicator), at 2.08 µM; inhibition: at 2 µM, stronger effect = higher value, 0% TNFa-plus-vehicle, 100% no-TNFa wells
[2] = inhibitors of mutant huntingtin aggregation, primary screen, imaging, exon1htt(103Q)mCFP cells, high-content imaging (AID 483;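 active = visual image review flags a hit and inhibition of aggregation exceeds 20%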;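 also: compound exposure lasted 3 days before fixation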;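 as to nuclei count: percent of the per-plate median nuclei count of sample wells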); conditions: exon1htt(103Q)mCFP cell line, aggregate imaging, at 2 µM; inhibition of aggregation: stronger effect = higher value; nuclei count: measured here: cell count, toxicity
[3] = inhibitors of E-selectin induction by TNFa, primary screen, imaging, HUVEC, immunofluorescence, MLSMR starter and 10KST1 sets (AID 487;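 active = visually confirmed hit in the image check and inhibition above 20%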;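 as to inhibition: signal is fraction of cell area covered by stained E-selectin grains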;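 as to nuclei count: 100% = median nuclei count of all wells on the same plate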); conditions: HUVEC TNFalpha-induced E-selectin immunofluorescence imaging, at 2 µM; inhibition: stronger effect = higher value; nuclei count: measured here: cell number, toxicity
[4] = target: Voltage-gated potassium channel subunit beta-2 (Rattus norvegicus) (UniProt P62483); assay: KvBeta enzyme negative modulators, primary screen, biochemical, NADPH fluorescence (AID 622;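 active = fluorescence slope higher than the sample average by over 3 SD, cut at about -0.22 in these data, passing the limit was not always enough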;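 also: slope of raw intensity against log time taken from 70 to 1610 s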); conditions: recombinant KvBeta, 4-cyanobenzaldehyde reduction, at 10 µM, stronger effect = higher value
Chain of Voltage-gated potassium channel subunit beta-2 (Rattus norvegicus) (P62483 whole entry, looked up): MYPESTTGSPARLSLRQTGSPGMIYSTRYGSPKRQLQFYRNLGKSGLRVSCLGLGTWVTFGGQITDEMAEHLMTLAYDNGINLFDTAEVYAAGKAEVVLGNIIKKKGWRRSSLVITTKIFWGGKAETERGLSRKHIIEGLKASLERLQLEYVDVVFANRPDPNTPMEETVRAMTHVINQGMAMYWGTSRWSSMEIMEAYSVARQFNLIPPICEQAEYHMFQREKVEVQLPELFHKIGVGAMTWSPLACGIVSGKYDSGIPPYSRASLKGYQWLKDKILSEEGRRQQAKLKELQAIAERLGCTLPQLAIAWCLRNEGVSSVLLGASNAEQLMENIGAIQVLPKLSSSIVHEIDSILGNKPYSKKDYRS

[5] = target: Voltage-gated potassium channel subunit beta-2 (Rattus norvegicus) (UniProt P62483); assay: KvBeta positive modulators, primary screen, biochemical, NADPH fluorescence (AID 623); conditions: Recombinant KvBeta, NADPH fluorescence decrease slope, 10 min; at 10 µM; stronger effect = lower value;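 also: fluorescence intensity change per second fitted from 20 to 320 s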
[6] = target: Muscarinic acetylcholine receptor M4 (Homo sapiens) (UniProt P08173); assay: compounds altering M4/GIRK thallium flux, either direction, primary screen, M4 allosteric agonist project, cell-based, HEK293 M4/GIRK, BTC-AM (AID 625;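 active = fluorescence slope after compound addition differing from the mean of all tested samples at 99.7% confidence, mostly higher but some lower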;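 also: thallium influx through GIRK channels coupled to M4 in HEK293 cells with BTC-AM dye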); conditions: at 10 µM, actives lie on both sides
Chain of Muscarinic acetylcholine receptor M4 (Homo sapiens) (P08173 whole entry, looked up): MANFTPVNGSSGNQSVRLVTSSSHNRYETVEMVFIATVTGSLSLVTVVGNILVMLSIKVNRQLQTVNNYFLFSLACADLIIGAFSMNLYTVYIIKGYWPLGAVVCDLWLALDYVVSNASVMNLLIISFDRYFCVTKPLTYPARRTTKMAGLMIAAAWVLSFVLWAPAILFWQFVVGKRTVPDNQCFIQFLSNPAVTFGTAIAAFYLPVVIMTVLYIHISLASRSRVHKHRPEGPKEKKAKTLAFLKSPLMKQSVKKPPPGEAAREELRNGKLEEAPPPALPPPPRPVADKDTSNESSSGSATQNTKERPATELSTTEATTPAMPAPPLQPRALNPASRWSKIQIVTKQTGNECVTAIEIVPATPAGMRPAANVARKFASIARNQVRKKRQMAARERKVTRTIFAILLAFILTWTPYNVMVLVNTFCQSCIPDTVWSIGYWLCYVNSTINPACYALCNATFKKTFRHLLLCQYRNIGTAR
In short: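 Material – HEK293 cells with M4 receptor and GIRK channels · Buffer or medium – pH 7.3 thallium assay buffer · Doses – one dose, 10 µM final · Timing – cells overnight at 37 °C, BTC-AM loading 1 h, reads 2 min total · Measured by – kinetic fluorescence with BTC-AM dye · Controls – carbachol and DMSO controls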

[7] = inhibitors of Sendai virus-induced IRF3 signaling, primary screen, TLR/RLR signaling modifier project, cell-based, Sendai virus stimulus, luciferase, 10K MLSCN set (AID 602276;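 active = inhibition at or above 50% at 10 µM; inactive = inhibition below 50%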;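 also: firefly luciferase from ISG56 promoter only with Renilla not read in this screen; 0% = Sendai virus plus DMSO and 100% = medium plus DMSO without virus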); conditions: HEK293 RL24 IRF3 luciferase reporter, at 10 µM, stronger effect = higher value
[8] = inhibitors of poly I:C-induced TLR3 signaling, primary screen, cell-based, poly I:C stimulus, luciferase, 10K MLSCN set (AID 602277;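 active = inhibition of the reporter signal at or above 50%; inactive = inhibition below 50%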); conditions: HEK293-TLR3 RL24 IRF3 luciferase reporter, at 10 µM, stronger effect = higher value

SMILES	cell count [1]	inhibition [1]	inhibition of aggregation [2]	nuclei count [2]	inhibition [3]	nuclei count [3]	fluorescence slope [4]	NADPH fluorescence slope [5]	fluorescence slope [6]	inhibition [7]	inhibition [8]
CC(=O)c1ccc(Oc2cc(C)nc(-n3nc(C)cc3C)n2)cc1	468	-15.6% (inactive)	-50.7% (inactive)	1.1%	-17.9% (inactive)	102%	-0.547 (inactive)	1.9e-05 (inactive)	0.00511 (inactive)	-4.86% (inactive)	78.2% (active)
COC(=O)c1ccccc1NC(=O)c1noc2c1CCC2	251	0.3% (inactive)	6.7% (inactive)	100%	-15.1% (inactive)	120%	-0.597 (inactive)	-2.5e-05 (inactive)	0.0051 (inactive)	13.1% (inactive)	22.8% (inactive)
Cc1sc2ncnc(OCC(=O)N3CCN(S(=O)(=O)c4ccccc4)CC3)c2c1C	247	-7.7% (inactive)	11.8% (inactive)	90.7%	16.8% (inactive)	91.8%	-0.498 (inactive)	3.8e-05 (inactive)	0.00565 (inactive)	16.8% (inactive)	15.1% (inactive)
C=CCn1c(=O)[nH]c2cc(C(=O)N3CCN(c4ccc(C(C)=O)cc4)CC3)ccc2c1=O	359	-1.8% (inactive)	20.3% (inactive)	101%	-161% (inactive)	106%	-0.464 (inactive)	1.5e-05 (inactive)	0.00531 (inactive)	-1.65% (inactive)	-9.26% (inactive)
COc1ccc(-c2nnc(SCC#N)o2)cc1	333	-8.7% (inactive)	29.7% (active)	86%	24.6% (inactive)	102%	-0.511 (inactive)	-2.6e-05 (inactive)	0.00472 (inactive)	-8.24% (inactive)	-31.5% (inactive)
CCC(=O)Oc1ccc2c(C)cc(=O)oc2c1C	328	3.4% (inactive)	-23.4% (inactive)	98.2%	-42.2% (inactive)	108%	-0.554 (inactive)	-4.5e-05 (inactive)	0.00649 (inactive)	10.7% (inactive)	-2.94% (inactive)
Cc1cccc(NC(=O)CN(C)S(=O)(=O)c2ccccc2)n1	536	-17.1% (inactive)	2.2% (inactive)	123%	-24.3% (inactive)	116%	-0.44 (inactive)	-7.5e-05 (inactive)	0.00526 (inactive)	15% (inactive)	15.7% (inactive)
COC(=O)C1=C(C)NC(=O)C1(NC(=O)CN1CCCC1=O)C(F)(F)F (stereo unspecified)	879	3.6% (inactive)	6.7% (inactive)	106%	-79.8% (inactive)	133%	-0.435 (inactive)	-7.2e-05 (inactive)	0.00621 (inactive)	9.49% (inactive)	21.7% (inactive)
CCS(=O)(=O)c1nc2ccccc2n1CC(=O)N1CCCCC1	507	9.7% (inactive)	-6.2% (inactive)	89.2%	-32.9% (inactive)	99.3%	-0.425 (inactive)	-2.1e-05 (inactive)	0.00578 (inactive)	17.6% (inactive)	27% (inactive)
CCC(=O)Nc1ccc(NC(=O)CSc2nnnn2C(C)C)cc1	667	-8.1% (inactive)	-6% (inactive)	74.9%	-74.4% (inactive)	129%	-0.461 (inactive)	-4.3e-05 (inactive)	0.00465 (inactive)	14.9% (inactive)	16.2% (inactive)
COCc1cc(C)nc(SCC(=O)Nc2cccc(C)c2C)c1C#N	578	-25.9% (inactive)	-17.5% (inactive)	98%	-62.6% (inactive)	107%	-0.432 (inactive)	2.4e-05 (inactive)	0.0109 (inactive)	-2.58% (inactive)	38.1% (inactive)
CCCSc1nc2c(c(=O)[nH]c(=O)n2C)n1CCc1ccccc1	413	11.9% (inactive)	0.6% (inactive)	107%	-76.3% (inactive)	110%	-0.507 (inactive)	-3.4e-05 (inactive)	0.00465 (inactive)	17.9% (inactive)	4.39% (inactive)
COc1ccccc1OCc1ccc(C(=O)NC(C)(C)C)o1	735	-5.5% (inactive)	0.6% (inactive)	62.4%	-20.5% (inactive)	112%	-0.601 (inactive)	5.2e-05 (inactive)	0.00541 (inactive)	-16.1% (inactive)	-22.5% (inactive)
COc1ccc(-n2nnnc2-c2cccc(OC)c2)cc1	573	-45.9% (inactive)	-61.4% (inactive)	2.6%	-101% (inactive)	105%	-0.252 (inactive)	-3.1e-05 (inactive)	0.00701 (inactive)	34.8% (inactive)	47.8% (inactive)
CCc1nnc(NC(=O)c2ccc(S(=O)(=O)NC3CCCCC3)cc2)s1	534	0.4% (inactive)	20.7% (inactive)	107%	-22.8% (inactive)	110%	-0.307 (inactive)	-6e-05 (inactive)	0.00791 (inactive)	0.752% (inactive)	-17.5% (inactive)
CC1CCN(CC(O)COC2CCC(C(C)(C)C)CC2)CC1 (stereo unspecified)	719	-6.8% (inactive)	1.9% (inactive)	118%	-11.7% (inactive)	111%	-0.453 (inactive)	-0.000251 (inactive)	0.00347 (inactive)	6.5% (inactive)	-5.56% (inactive)
Cc1cccc2cc(CN(Cc3nnnn3Cc3ccco3)C3CCCC3)c3nnnn3c12	719	-2.8% (inactive)	4.4% (inactive)	113%	-14% (inactive)	116%	-0.451 (inactive)	3.4e-05 (inactive)	0.00551 (inactive)	9.99% (inactive)	13% (inactive)
CCOc1ccccc1C(=O)NCCCn1ccnc1	469	5.5% (inactive)	6.9% (inactive)	96.2%	-89.5% (inactive)	121%	-0.576 (inactive)	-6.1e-05 (inactive)	0.00757 (inactive)	11.4% (inactive)	8.04% (inactive)
O=C1c2ccccc2C(=O)N1Cc1nc2ccccc2c(=O)n1CCN1CCOCC1	383	-10.3% (inactive)	-11.3% (inactive)	85.7%	-48.6% (inactive)	160%	-0.521 (inactive)	1.6e-05 (inactive)	0.0047 (inactive)	14.9% (inactive)	12.8% (inactive)
CCOC(=O)N1CCN(C(=O)CCc2c(C)nc3c(c(C)nn3-c3ccc(C)c(C)c3)c2C)CC1	653	0.9% (inactive)	-9.9% (inactive)	100%	-63.4% (inactive)	116%	-0.594 (inactive)	1.1e-05 (inactive)	0.00541 (inactive)	20.5% (inactive)	13.8% (inactive)
COc1ccc(CN2CC(C(=O)NCCCOC(C)C)CC2=O)cc1 (stereo unspecified)	766	-12.7% (inactive)	-17.1% (inactive)	102%	-63.4% (inactive)	122%	-0.522 (inactive)	-6.3e-05 (inactive)	0.00604 (inactive)	-10% (inactive)	-6.2% (inactive)
Cc1cccc(NCc2ccccc2O)c1	454	4.9% (inactive)	1.3% (inactive)	94.5%	10.3% (inactive)	104%	-0.55 (inactive)	-2.3e-05 (inactive)	0.00568 (inactive)	10.1% (inactive)	3.99% (inactive)
CC(=O)C1=C(N2CCCCC2)CCC1=O	431	2.3% (inactive)	-14.9% (inactive)	100%	-0.5% (inactive)	109%	-0.328 (inactive)	-1.9e-05 (inactive)	0.00689 (inactive)	8.02% (inactive)	11.2% (inactive)
O=C(CCN1CCN(C(=O)c2ccco2)CC1)Nc1ccc(F)cc1	356	-2.6% (inactive)	-11.1% (inactive)	87.1%	-78.7% (inactive)	108%	-0.459 (inactive)	0.000122 (inactive)	0.00658 (inactive)	11.5% (inactive)	20.2% (inactive)
COc1ccccc1C(=O)N1CCNC(=O)C1CC(=O)Nc1ccc(Cl)cc1 (stereo unspecified)	469	1.3% (inactive)	9.7% (inactive)	105%	-302% (inactive)	123%	-0.565 (inactive)	-2.7e-05 (inactive)	0.00504 (inactive)	18.2% (inactive)	28.3% (inactive)
OCCn1c(CSc2nnc(-c3ccco3)n2-c2ccccc2)nc2ccc(Cl)cc21	724	10.5% (inactive)	6.6% (inactive)	78.4%	14.6% (inactive)	90.8%	-0.574 (inactive)	-3.2e-05 (inactive)	0.00847 (inactive)	9.6% (inactive)	24.7% (inactive)
